# Source: the RNAGym collection of RNA variant scans (doi:10.1126/science.aae0568)
# Variants at the floor of the assay were thinned out.
# B1: tRNA (parent)
# chain: GUUCCGUUGGCGUAAUGGUAACGCGUCUCCCUCCUAAGGAGAAGACUGCGGGUUCGAGUCCCGUACGGAACG
# Variants of: B1
# Test: yeast fitness relative to wild type (ratio to wild type); higher = fitter; tRNA-Arg(CCU), competitive growth, 37 C, YPD
# Method in brief: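 Amplicons of the tRNA-Arg(CCU) gene were sequenced, 100-nucleotide paired-end, from the start population and from each end population of a pooled yeast competition. The competition, in six parallel replicates, lasted 24 hours in YPD at 37°C. Fitness relative to wild type was calculated from changes in genotype frequencies. Genotypes had to have ≥ 100 starting reads, and estimates < 0.5 were set to 0.5.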
row,Variant,yeast fitness
1,U3A A40U A70G,0.597
2,U3A A40U G56A,≤ 0.5
3,U3A A42C,0.72
4,U3A A42C C61A,≤ 0.5
5,U3A A42G,0.73
6,U3A A42G C66U,0.595
7,U3A A42G U53A,≤ 0.5
8,U3A A43C C46A G48C,0.57
9,U3A A43G,0.919
10,U3A A43U C49U,0.69
11,U3A A45C,0.88
12,U3A A45C C62G,≤ 0.5
13,U3A A45G,1
14,U3A A45G G67C,0.628
15,U3A A45U A69U,0.788
16,U3A A45U C46G G52A G68C,≤ 0.5
17,U3A A57C,0.714
18,U3A A57G A69U,0.983
19,U3A A69C,0.919
20,U3A A70C,0.988
21,U3A A70U,0.86
22,U3A C4A A20C C29A,≤ 0.5
23,U3A C4A A20C C29A C66U,≤ 0.5
24,U3A C4A U8C C29G A37C A70C,≤ 0.5

row,Variant,yeast fitness
1,U3A C4A U8C C29G C33G A42G G48A,≤ 0.5
2,U3A C4A U8C C30U A45C G52C,≤ 0.5
3,U3A C4A U8C C31U A37U G48C C66U,≤ 0.5
4,U3A C4A U16A A36C G48A G67A,≤ 0.5
5,U3A C4A U16A C30G U53C C66A,≤ 0.5
6,U3A C4A U16A C30G U53C C66U A70G,≤ 0.5
7,U3A C4A U16A C30G U53C G67A,0.604
8,U3A C4A U16A C30G U53C G67U,≤ 0.5
9,U3A C4A U16G G58C,≤ 0.5
10,U3A C4A U19C C27U C46A C62G A69U,≤ 0.5
11,U3A C4G C60G G67A,≤ 0.5
12,U3A C4G G6A U26G A70U,≤ 0.5
13,U3A C4G G9A C11G U53A C66U,≤ 0.5
14,U3A C4G U8A G50A A57C A70U,0.548
15,U3A C4G U59A A65C A70C,≤ 0.5
16,U3A C4U A37G A40U,≤ 0.5
17,U3A C4U A43G,0.579
18,U3A C4U A70G,0.59
19,U3A C4U C11A U53A A65U,≤ 0.5
20,U3A C4U C11U G48C,0.532
21,U3A C4U C29G,≤ 0.5
22,U3A C4U G10C C33G G52C,≤ 0.5
23,U3A C4U G25C G48A,≤ 0.5
24,U3A C4U G25C G58C,≤ 0.5

row,Variant,yeast fitness
1,U3A C4U G44C,0.638
2,U3A C4U U7A C24U,≤ 0.5
3,U3A C4U U7A C24U A42U G58A C62U G63A,≤ 0.5
4,U3A C4U U7A C24U C46G A65G,≤ 0.5
5,U3A C4U U7A C24U C60U,≤ 0.5
6,U3A C4U U7A C24U U35C C49U C61G,≤ 0.5
7,U3A C4U U13A A36U C62A C66U,≤ 0.5
8,U3A C4U U13A A36U C66U,0.641
9,U3A C5A A65U,≤ 0.5
10,U3A C5A C29A G68A,≤ 0.5
11,U3A C5A C30G G38C C60G,≤ 0.5
12,U3A C5A C33G C34U,0.634
13,U3A C5A C66U,≤ 0.5
14,U3A C5A G6C A14C G48C C55U G63U,≤ 0.5
15,U3A C5A G6C A15G U16A U26G,0.512
16,U3A C5A G12C G25A C30U,≤ 0.5
17,U3A C5A G12C G25A C30U A69C,≤ 0.5
18,U3A C5A G67A,0.548
19,U3A C5G A21U,0.539
20,U3A C5G A21U C22U U32A C49G,0.599
21,U3A C5G C29G A36C C49U U53G,≤ 0.5
22,U3A C5G C46G U53A,0.527
23,U3A C5G C55U G67C,0.599
24,U3A C5G G10A C31U C33G G48C,≤ 0.5

row,Variant,yeast fitness
1,U3A C5G G67C,1
2,U3A C5U,0.85
3,U3A C5U A21G A43C,0.526
4,U3A C5U A42C A43U G56C C66U,≤ 0.5
5,U3A C5U A43G,0.607
6,U3A C5U C22G U53G,≤ 0.5
7,U3A C5U C31G C62G A69U,0.554
8,U3A C5U C62A,≤ 0.5
9,U3A C5U G18C U54A G56A A70G,≤ 0.5
10,U3A C5U U28A G58A,0.5
11,U3A C11A C29U A57C,≤ 0.5
12,U3A C11A C33U A37U G39C,≤ 0.5
13,U3A C11A C33U C60U A65U,≤ 0.5
14,U3A C11G A14C C24G,0.653
15,U3A C11G A14C C24G C31A,≤ 0.5
16,U3A C11G A14C C62U G63A,≤ 0.5
17,U3A C11G A40G U53G G68C,0.654
18,U3A C11G C22A C33G,≤ 0.5
19,U3A C11G C31G C62A,≤ 0.5
20,U3A C11G G17C C24G C46A,≤ 0.5
21,U3A C11G G17C C24G C46A A65U,≤ 0.5
22,U3A C11G G17C C24G C46A G68C,0.553
23,U3A C11G G23C,0.501
24,U3A C11G G41C,0.61

row,Variant,yeast fitness
1,U3A C11U A20C U32A C62U G63A,≤ 0.5
2,U3A C11U A37U G41A G52C A57C,≤ 0.5
3,U3A C11U A69U,0.627
4,U3A C11U C29A A42G,0.629
5,U3A C11U C29A A42G A57C,≤ 0.5
6,U3A C11U C55G C60G,≤ 0.5
7,U3A C11U U13C C31A,≤ 0.5
8,U3A C22A C33A A36U U53A U54A,≤ 0.5
9,U3A C22G C24U G39A,≤ 0.5
10,U3A C22G C27G U59G A69G,≤ 0.5
11,U3A C22G C29G C46U A70U,≤ 0.5
12,U3A C22G C29U,0.55
13,U3A C22G C29U A65C,≤ 0.5
14,U3A C22G C29U G63C C66U,≤ 0.5
15,U3A C22G C30U U32G U53C G68C A70G,≤ 0.5
16,U3A C22G C33G G51A,≤ 0.5
17,U3A C22G G48A,0.544
18,U3A C22U,0.738
19,U3A C24A C27U G56C C66U,≤ 0.5
20,U3A C24G,0.645
21,U3A C24G C29U A36G,0.639
22,U3A C24G C29U A36G A43U,≤ 0.5
23,U3A C24G C31U C61A,0.533
24,U3A C24G C31U C62A,≤ 0.5

row,Variant,yeast fitness
1,U3A C24G C31U C62U A65C,≤ 0.5
2,U3A C24G C33G G51A U53A G56A G67C,≤ 0.5
3,U3A C24G U47C A57U,≤ 0.5
4,U3A C24U,0.765
5,U3A C24U A40U G48A,≤ 0.5
6,U3A C24U A40U G50C A70U,≤ 0.5
7,U3A C24U A45C,0.688
8,U3A C24U C30U,≤ 0.5
9,U3A C24U C46U G48A C49G,≤ 0.5
10,U3A C24U G39A,≤ 0.5
11,U3A C24U G39A C55A,≤ 0.5
12,U3A C27A,0.86
13,U3A C27A A42G C46G,≤ 0.5
14,U3A C27A A43G,0.586
15,U3A C27G,0.643
16,U3A C27G C31U C33U A42C,≤ 0.5
17,U3A C27G C31U C33U A42C C49U,≤ 0.5
18,U3A C27G C62U A65U,≤ 0.5
19,U3A C27U A36G,0.594
20,U3A C27U A36G A70U,0.729
21,U3A C27U A69C,0.713
22,U3A C27U C55A,0.535
23,U3A C27U G41C U64C A70C,0.896
24,U3A C29A A37G,≤ 0.5

row,Variant,yeast fitness
1,U3A C29G,0.575
2,U3A C29G A40U G41C A42C,≤ 0.5
3,U3A C29G A57G,≤ 0.5
4,U3A C29G C60G,≤ 0.5
5,U3A C29G G38A C62G,≤ 0.5
6,U3A C29G G52A C66G,≤ 0.5
7,U3A C29U C31A A40C,0.631
8,U3A C29U U59G C66U,≤ 0.5
9,U3A C30G A57C G58C,≤ 0.5
10,U3A C30G C31U C61U,≤ 0.5
11,U3A C30G C31U G67C,≤ 0.5
12,U3A C30G C33U,0.536
13,U3A C30G C55U,0.673
14,U3A C30G G38C,0.987
15,U3A C30G G38C A69C,0.671
16,U3A C30G U54C,0.502
17,U3A C30G U64A A69C,≤ 0.5
18,U3A C30U A42G,0.757
19,U3A C30U A43C,0.554
20,U3A C30U C31U G52A,≤ 0.5
21,U3A C30U G50C,≤ 0.5
22,U3A C30U G52A,≤ 0.5
23,U3A C31A C34A A37C,0.661
